From PubChem BioAssay
Active and inactive are the calls of the source.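 How the source made its calls, unless noted: active means GFP response above 150% of the DMSO level; inconclusive means fewer than 70 events counted for a yeast strain; inactive means the rest.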

Experiments:
[1] = hit retest on RPL19A-GFP reporter strain – cell-based, S. cerevisiae, flow cytometry, cherry picks, mother/daughter gates, confirmation (AID 2270;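 active means GFP response below 50% of the DMSO control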); details: 3 h, at 10 µM, stronger effect = lower value, 100 = same GFP as DMSO wells
[2] = yeast TOR pathway reporter LAP4-GFP change – cell-based, cherry picks, flow cytometry, mother/daughter gates, confirmation (AID 2271;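 active means GFP response above 150% of the DMSO control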;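 further: ratio of sample to DMSO plate mean so 100% equals DMSO level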); details: S. cerevisiae LAP4-GFP strain, 3 h, at 10 µM, stronger effect = higher value, 100 means same as DMSO control
How it was run: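 Material – Alexa Fluor 633-labelled Saccharomyces cerevisiae GFP-fusion strain, single-plex · Incubation – compound exposure 3 h at 30 °C, end-over-end rotation · Measured by – GFP by flow cytometry · Measure – median GFP fluorescence as percent of plate-mean DMSO wells · Control set – positive rapamycin (400 ng/mL), negative DMSO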

[3] = TOR pathway reporter MEP2-GFP, retest of hits – S. cerevisiae, flow cytometry GFP, cherry picks, confirmation (AID 2272;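 active means GFP response above 150% of the DMSO control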;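 further: ratio of well signal to plate DMSO mean so 100% equals DMSO level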); details: S. cerevisiae MEP2-GFP strain, 3 h, at 10 µM, stronger effect = higher value
[4] = yeast AGP1-GFP fluorescence change, single-dose – cell-based, flow cytometry, S. cerevisiae, cherry picks, confirmation (AID 2273);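 further: median GFP channel fluorescence over the whole cell population gate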; details: S. cerevisiae AGP1-GFP strain, 3 h, at 10 µM
[5] = TOR pathway CIT2 reporter hit retest – S. cerevisiae, GFP fusion, cherry picks, mother/daughter gates, confirmation (AID 2274); details: S. cerevisiae CIT2-GFP strain, flow cytometry, 3 h, at 10 µM, stronger effect = higher value
[6] = measured here: daughter cell gate
[7] = measured here: mother cell gate
[8] = measured here: daughter cell gate response
[9] = measured here: mother cell gate response

Row | Structure (SMILES) | GFP response vs DMSO [1] | GFP response vs DMSO [1, 6] [%] | GFP response vs DMSO [1, 7] [%] | GFP response relative to DMSO [2] | GFP response relative to DMSO [2, 8] [%] | GFP response relative to DMSO [2, 9] [%] | GFP response vs DMSO [3] | GFP response, % of DMSO [4] | GFP response, % of DMSO [5] | GFP response, % of DMSO [5, 6] [%] | GFP response, % of DMSO [5, 7] [%]
1 | COc1ccc(/C=N/c2c(-c3ccco3)nc3ccccn23)cc1OC | 97.8% (inactive) | 98.5 | 98.6 | 95.3% (inactive) | 96.5 | 93.6 | 102% (inactive) | 98.9% (inactive) | 101% (inactive) | 100 | 100
2 | COCc1nnc(NC(=O)c2ccc(S(=O)(=O)N(C)C3CCCCC3)cc2)o1 | 97.6% (inactive) | 98.6 | 97.2 | 103% (inactive) | 102 | 104 | 102% (inactive) | 97.8% (inactive) | 103% (inactive) | 103 | 102
3 | O=C(O)CSc1nnc(-c2ccncc2)n1CCc1ccccc1 | 98.2% (inactive) | 98.4 | 100 | 102% (inactive) | 98.7 | 103 | 100% (inactive) | 98.3% (inactive) | 91.3% (inactive) | 91.5 | 90.2
4 | CC(C)(C)C(=O)C(Cl)C(=O)Nc1ccccc1 (stereo not given) | 79.7% (inactive) | 89.6 | 72.1 | 300% (active) | 186 | 271 | 145% (inactive) | 135% (inactive) | 126% (inactive) | 106 | 115
5 | CCn1cc([N+](=O)[O-])c(C(=O)Nc2nc(-c3ccc(C)c(C)c3)c(C)s2)n1 | 98.8% (inactive) | 98.6 | 99.2 | 95.4% (inactive) | 97.6 | 94 | 100% (inactive) | 101% (inactive) | 99.7% (inactive) | 99.1 | 97.3
6 | O=S(=O)(c1ccc(Cl)cc1)c1snnc1-c1ccccc1 | 93.7% (inactive) | 92.2 | 96.6 | 126% (inactive) | 123 | 129 | 98.8% (inactive) | 102% (inactive) | 95.9% (inactive) | 92.1 | 96.7
7 | Cc1ccc(/C=C/C(=O)N2CC(C)CC(C)C2)o1 (stereo not given) | 103% (inactive) | 105 | 101 | 111% (inactive) | 107 | 113 | 116% (inactive) | 105% (inactive) | 106% (inactive) | 103 | 105
8 | COc1cccc(C(=O)N/N=C(\CC(C)C)c2ccccc2)c1 | 97.8% (inactive) | 97 | 97.7 | 100% (inactive) | 101 | 102 | 103% (inactive) | 98.4% (inactive) | 101% (inactive) | 103 | 103
9 | O=C(COc1ccccc1)NNC(=S)NC(=O)c1ccccc1 | 114% (inactive) | 118 | 110 | 171% (active) | 165 | 166 | 127% (inactive) | 116% (inactive) | 108% (inactive) | 121 | 98.7
10 | O=C(N/N=C/c1c(Cl)cccc1Cl)c1ccc(F)cc1 | 95% (inactive) | 96.1 | 95.7 | 105% (inactive) | 102 | 105 | 96.8% (inactive) | 97.1% (inactive) | 103% (inactive) | 103 | 102
11 | O=C(O)Cc1sc(Nc2ccc(F)cc2)nc1-c1cccs1 | 97.6% (inactive) | 99.4 | 97 | 129% (inactive) | 125 | 135 | 110% (inactive) | 108% (inactive) | 103% (inactive) | 103 | 103
12 | Cc1cccc(NC(=O)c2ccc([N+](=O)[O-])o2)c1 | 103% (inactive) | 105 | 101 | 126% (inactive) | 115 | 125 | 106% (inactive) | 96.2% (inactive) | 105% (inactive) | 106 | 101
13 | O=C(/C=C/c1ccc(-c2ccccc2[N+](=O)[O-])o1)c1ccc(Br)cc1 | 96.4% (inactive) | 97.6 | 96.7 | 121% (inactive) | 118 | 126 | 105% (inactive) | 94.1% (inactive) | 101% (inactive) | 105 | 99.7
14 | CC(Oc1cccc(Cl)c1)C(=O)Nc1nc(-c2ccccn2)cs1 (stereo not given) | 105% (inactive) | 97 | 103 | 161% (active) | 140 | 167 | 104% (inactive) | 90.8% (inactive) | 86.1% (inactive) | 93.2 | 81.6
15 | CCCOc1ccc(C(=O)NNC(=S)NC(=O)CC)cc1 | 126% (inactive) | 103 | 117 | 181% (active) | 120 | 169 | 139% (inactive) | 130% (inactive) | 132% (inactive) | 121 | 117
16 | CN(C(=O)c1cccnc1)c1nc(-c2ccccc2)cs1 | 97.6% (inactive) | 97.3 | 95 | 102% (inactive) | 99 | 102 | 106% (inactive) | 96.1% (inactive) | 98.6% (inactive) | 99.3 | 96
17 | O=C(c1ccc2ccccc2c1)N1CCN(c2ccc(O)cc2)CC1 | 101% (inactive) | 100 | 101 | 101% (inactive) | 102 | 101 | 106% (inactive) | 99.3% (inactive) | 103% (inactive) | 103 | 104
18 | O=C1C2C3C=CC(C4CC34)C2C(=O)N1/N=C/c1ccc([N+](=O)[O-])o1 (stereo not given) | 101% (inactive) | 105 | 95.8 | 129% (inactive) | 122 | 120 | 106% (inactive) | 101% (inactive) | 107% (inactive) | 112 | 100
19 | CSc1ccc(/C=C/C(=O)c2ccc(NC(C)=O)cc2)cc1 | 111% (inactive) | 93.2 | 94.5 | 111% (inactive) | 104 | 113 | 101% (inactive) | 97.5% (inactive) | 91.5% (inactive) | 90.2 | 82.1
20 | Cc1noc(/C=C/c2ccccn2)c1[N+](=O)[O-] | 95.6% (inactive) | 96.1 | 90.8 | 139% (inactive) | 132 | 142 | 99% (inactive) | 96.7% (inactive) | 90.1% (inactive) | 97.4 | 84.6
21 | O=C(OCC(=O)N1CCN(C(=O)c2ccco2)CC1)c1cc(-c2ccccc2)nc2ccccc12 | 76.3% (inactive) | 66.6 | 70.5 | 161% (active) | 117 | 153 | 130% (inactive) | 136% (inactive) | 134% (inactive) | 114 | 130
22 | Cc1ccc(S(=O)(=O)c2ncccc2[N+](=O)[O-])cc1 | 92.2% (inactive) | 93.2 | 89.1 | 129% (inactive) | 123 | 131 | 105% (inactive) | 109% (inactive) | 94.4% (inactive) | 97.4 | 91.9
23 | COc1ccc(N2C(=O)C(Cl)=C(NCc3ccccc3)C2=O)cc1 | 96.5% (inactive) | 93 | 95.9 | 111% (inactive) | 111 | 112 | 99.3% (inactive) | 95.9% (inactive) | 91.7% (inactive) | 92.3 | 90.4
24 | Cc1ccc(CC2CC(=O)N(Cc3ccco3)C2=O)cc1 (stereo not given) | 102% (inactive) | 101 | 101 | 93.8% (inactive) | 97.2 | 94.2 | 95.7% (inactive) | 99.2% (inactive) | 107% (inactive) | 105 | 109
25 | Brc1cc(Br)c2nc(-c3cccs3)ccc2c1 | 97.4% (inactive) | 99.1 | 96.7 | 99.5% (inactive) | 99.1 | 98.4 | 101% (inactive) | 98.2% (inactive) | 100% (inactive) | 97.4 | 99.3
26 | O=C(COc1ccc(F)cc1Cl)Nc1nc(-c2ccccn2)cs1 | 98% (inactive) | 94.7 | 97.1 | 132% (inactive) | 132 | 137 | 110% (inactive) | 98.8% (inactive) | 94.4% (inactive) | 97.6 | 89.3
27 | CC(=O)OCC(=O)[C@@]1(O)CC[C@H]2[C@@H]3CCC4=CC(=O)CC[C@]4(C)[C@H]3C(=O)C[C@@]21C | 102% (inactive) | 100 | 103 | 101% (inactive) | 102 | 102 | 100% (inactive) | 100% (inactive) | 97.8% (inactive) | 96.5 | 97.7
28 | COc1ccc(CN2CCN(c3ncccn3)CC2)c(C)c1C | 96.2% (inactive) | 98.1 | 95.2 | 100% (inactive) | 101 | 100 | 99.3% (inactive) | 100% (inactive) | 100% (inactive) | 101 | 102
29 | O=[N+]([O-])c1cccc(-c2ccc(/C=N/Nc3nc(N4CCCCC4)nc(N4CCCCC4)n3)o2)c1 | 96.8% (inactive) | 94.3 | 98.2 | 118% (inactive) | 114 | 123 | 108% (inactive) | 105% (inactive) | 101% (inactive) | 95.2 | 102
30 | Cc1c(O)ccc(/C=N/Nc2nc(-c3cccnc3)nc3ccccc23)c1O | 97.4% (inactive) | 95.9 | 98.5 | 97.4% (inactive) | 92.5 | 103 | 102% (inactive) | 93.9% (inactive) | 99.1% (inactive) | 96.5 | 98.7
